Shown are actives, neighbours in structure and some others; about 1.8% of the full set was active somewhere.
SKN-1 block: suppressors of acrylamide-induced Pgst-4::GFP reporter in worms, primary screen, SKN-1 inhibitor project, whole organism, uHTS, GFP/RFP fluorescence ratio, strain VP596; C. elegans VP596 Pgst-4::GFP/RFP ratio, 24 h; AID 624304, 2012; inhibition, % at 21.8 µM; 360,000 compounds, 0.49% hits;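 active = interference check ratio from 0.5 to 1.5 plus GFP to RFP signal ratio inhibition reaching or exceeding a fixed threshold, cut at about 30% in these data, passing the limit was not always enough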
Ecoli rRNA inh: reduced GFP signal of wild-type E. coli, primary screen, bacterial rRNA inhibitor project, GFP/RFP fluorescence, OD600, single point. AID 720706, 2013. GFP signal change (wild-type ribosome), % (no concentration beside the values). E. coli WT GFP vs humanized-ribosome RFP mutants, 24 h; stronger effect = lower value; DMSO median 0, no signal -100. 350,000 compounds, 1.6% hits;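 active = significant combined selectivity score with lowered wild-type GFP, culture density cut under 30%, mutant RFP and density less affected; inactive = any of these conditions unmet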
Cneo AK release: Cryptococcus neoformans cell lysis inducers, primary screen, AK release luminescence, single concentration | C. neoformans lysis, adenylate kinase release luminescence, 4 h; normalised: neutral wells 0, clomiphene wells 100 | 360,000 compounds, 0.2% hits | AID 651654, 2012 | lysis activity, % at 15 µM;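 active = mean lysis activity across replicates of at least 80%, whatever share of replicates individually reach that level; inactive = mean lysis activity below 80%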
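Assay system: Cryptococcus neoformans yeast cells / Dosing: single-point compound dose / Timing: 4 h at 37 °C static, read 1 h later / Measured by: luminescence of released adenylate kinase using an AK detection reagent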
hiPSC survival: enhancers of single-cell hiPSC survival, primary screen, ATPlite luminescence. survival enhancement, % at 20 µM. 360,000 compounds, 0.044% hits. 100% = ROCK inhibitor wells, 0% = DMSO; in the data active = survival enhancement above about 18%;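 also: cells exposed to compounds for 16 hours before the ATP read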
DAGLB inh: DAGLB lipase inhibitors, primary screen, biochemical, fluorescence, HTS; HEK293T DAGLB membrane lysate, EnzChek fluorogenic substrate; inhibition, % at 5.17 µM; 340,000 compounds, 0.059% hits; Diacylglycerol lipase-beta (Homo sapiens), Q8NCG7; in the data active = inhibition above about 34%;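 also: 0% = enzyme with vehicle and 100% = wells lacking enzyme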
Target sequence (Q8NCG7 whole entry, looked up): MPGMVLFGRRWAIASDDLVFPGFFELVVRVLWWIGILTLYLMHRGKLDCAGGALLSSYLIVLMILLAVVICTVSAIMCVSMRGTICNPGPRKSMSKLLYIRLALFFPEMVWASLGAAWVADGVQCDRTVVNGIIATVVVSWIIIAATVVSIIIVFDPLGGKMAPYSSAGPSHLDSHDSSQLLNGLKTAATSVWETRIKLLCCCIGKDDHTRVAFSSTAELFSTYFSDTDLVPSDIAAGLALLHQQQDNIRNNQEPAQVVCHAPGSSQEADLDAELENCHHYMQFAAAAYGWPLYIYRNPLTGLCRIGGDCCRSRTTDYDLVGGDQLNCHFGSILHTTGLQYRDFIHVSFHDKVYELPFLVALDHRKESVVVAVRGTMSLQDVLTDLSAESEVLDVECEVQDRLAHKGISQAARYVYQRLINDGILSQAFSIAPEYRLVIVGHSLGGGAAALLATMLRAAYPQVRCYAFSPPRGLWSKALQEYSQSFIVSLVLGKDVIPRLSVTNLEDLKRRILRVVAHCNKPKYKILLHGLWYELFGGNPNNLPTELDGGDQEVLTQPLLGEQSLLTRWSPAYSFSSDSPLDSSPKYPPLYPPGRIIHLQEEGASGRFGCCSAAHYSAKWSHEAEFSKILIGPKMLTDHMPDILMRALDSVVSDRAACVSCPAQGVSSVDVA
MT1-MMP act inh: blockers of MT1-MMP proenzyme processing, primary screen, HT1080 RFP-PRO-GFP cells, GFP/RFP fluorescence. GFP/RFP ratio fluorescence, overnight; percent of plate control window, DMSO zero. Matrix metalloproteinase-14 (Homo sapiens), P50281. GFP/RFP ratio change, % at 20 µM. 360,000 compounds, 0.061% hits;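 active = GFP/RFP ratio change of at least 30% with cell ATP level not reduced by more than half and red fluorescence within 50% of control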
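Test system: HT1080 RFP-PRO-GFP cells; Benchmarks: DMSO and RFP-L50D-GFP cell wells; Timing: cells overnight before dosing, compound overnight, 37 °C, 5% CO2; Compound: one 20 µM compound dose with 1% DMSO; Read-out: GFP/RFP fluorescence ratio.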
AID977621: growth inhibition of wild-type GFP E. coli, dose response, H69 mutant RFP, cherry-pick; shares compounds with Ecoli rRNA inh; E. coli wild-type GFP strain growth, fluorescence, 24 h; activity change, negative = inhibition at 50 µM; 1,900 tested, under 10 active;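 active = Wild-type ribosome reporter drop at least double the humanized mutant ribosome reporter drop, growth loss under a set limit; inconclusive = no clear call, values can overlap the other calls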;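 also: wild-type GFP and H69 mutant RFP strains grown together 50/50 in each well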
AID977628: E. coli growth inhibition, wild-type GFP versus h24 humanized RFP strain, dose response, h24 mutant RFP vs wild-type GFP, cherry-pick; E. coli WT GFP strain growth, fluorescence, 24 h; 1,900 tested, under 10 active; activity change, negative = inhibition at 50 µM; shares compounds with Ecoli rRNA inh;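 active = compound lowering the normal-ribosome reporter at least twice as much as the humanized-ribosome reporter, growth loss under a set limit; inconclusive = no clear call, values can overlap the other calls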;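 also: wild-type GFP and h24 humanized RFP strains co-cultured 1 to 1 per well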
* = called active by the depositor; ? = inconclusive; nt = no result shown; ! = not confirmed by another sample.

SMILES | SKN-1 block | Ecoli rRNA inh | Cneo AK release | hiPSC survival | DAGLB inh | MT1-MMP act inh | AID977621 | AID977628
COc1cc2ccccc2cc1C(=O)Nc1cc(C)ccn1 | 15 | 1 | 5 | 0 | -4 | -2 | nt | nt
COC(=O)c1ccc(CSc2nc(-c3ccccc3)cs2)o1 | 21 | -23* | -2 | 3 | -9 | 2 | -13 | nt
c1cncc(-c2nc3cc4ccccc4cc3[nH]2)c1 | 13 | -26* | -30 | -3 | -1 | 17 | -3.1 | nt
COc1ccc(NC(=O)Nc2cccc3c2O[C@H](CN(C)S(=O)(=O)c2cn(C)cn2)[C@H](C)CN([C@H](C)CO)C3=O)cc1 | nt | -4 | -14 | nt | nt | nt | nt | nt
Cc1ccc2nc(C)c3c(c2c1)OC(C(C)(Cl)Br)C3 (stereo not drawn) | 19 | -10 | 1 | 0 | -3 | 2 | nt | nt
CC(C)Oc1ccc(C(CC(=O)O)NC(=O)C(Sc2ccccc2)c2ccccc2)cc1 (stereo not drawn) | -2 | -27* | -2 | 0 | nt | 2 | -16 | nt
Cc1c(Cc2ccccc2)sc(NC(=O)Cc2ccccc2)c1C(N)=O | -9 | -18* | 2 | -3 | -1 | -2 | -4.5 | -11
CCCNC(=O)N1CC2(CCN(C(=O)CN(C)C)CC2)c2c(n(C)c3cc(OC)ccc23)[C@@H]1CO | nt | 2 | nt | nt | nt | nt | nt | nt
N#Cc1ccsc1NC(=O)CSc1nncs1 | 12 | 7 | 1 | 0 | -2 | -17 | nt | nt
COc1ccc(-c2nnc(COc3ccc(Br)cc3C)o2)cc1 | -2 | -19* | 3 | 0 | nt | 2 | ? | ?
CCOc1ccc(/C=C2\SC(=S)N(NS(=O)(=O)c3ccccc3)C2=O)cc1OC | -2 | -15 | nt | 0 | 11 | 2 | nt | nt
O=C(C[n+]1ccn(-c2ccccc2)c1)c1ccc([N+](=O)[O-])cc1 | -3 | -22* | -1 | 0 | 1 | -2 | nt | -7.8
CCOc1ccccc1N1CCN(Cc2cn[nH]c2-c2ccc(F)cc2)CC1 | 9 | -19* | nt | 0 | -5 | 3 | -22 | nt
Cc1noc(C)c1C(=O)N(C)C[C@H]1OCc2ccccc2-c2ccccc2C(=O)N([C@@H](C)CO)C[C@H]1C | nt | 0 | nt | nt | nt | nt | nt | nt
C[C@H](CO)N1C[C@H](C)[C@H](CN(C)C(=O)Cc2ccccc2)OCCCC[C@H](C)Oc2ccc(NC(=O)Nc3ccc4c(c3)OCO4)cc2C1=O | nt | 1 | 0 | nt | nt | nt | nt | nt
COc1ccccc1C=NNC(=O)NN=Cc1ccccc1OC | 13 | -41 | -8 | -4 | 2 | 0 | nt | nt
CNC(=S)Nc1ccc(-c2nc3ccc(C)cc3s2)cc1 | 18 | -48 | -8 | -4 | 1 | 2 | nt | nt
CC(C)NC(=O)N1C[C@@H]2[C@H](c3ccccc31)[C@@H](CO)N2C(=O)c1ccccc1 | nt | 4 | -10 | nt | nt | nt | nt | nt
CCOC(=O)c1cnc2ccccc2c1NCc1ccco1 | 1 | -29* | 8 | 0 | -3 | -3 | nt | -10
O=C(COC(=O)[C@@H]1CCCN1S(=O)(=O)c1ccccc1F)c1ccccc1 | -3 | -16* | -1 | 0 | -3 | 5 | -6.6 | ?
C=CCSc1cc(C)nc2c(-c3ccccc3)c(C)nn12 | 12 | -38* | -1 | 0 | -5 | 2 | -7.6 | -4.8
O=C(Nc1ccccc1Cl)N1C[C@H]2[C@@H](c3ccccc31)[C@@H](CO)N2Cc1ccccc1 | nt | -38* | 1 | nt | nt | nt | nt | ?
O=C(CCCOc1ccc(Cl)cc1Cl)Nc1ccccc1C(=O)O | 9 | -30* | -4 | 1 | 2 | 4 | -15 | nt
COC(=O)c1cn(C(=O)c2ccc(OC)cc2)c2ccccc12 | 20 | -26* | -4 | 0 | -4 | -3 | 2.4 | -9.2
CCOc1ccc(CCNC(=O)CN2C(=O)CCSc3ccccc32)cc1 | 10 | -20* | 0 | -1 | -1 | 3 | nt | ?
SMILES | SKN-1 block | Ecoli rRNA inh | Cneo AK release | hiPSC survival | DAGLB inh | MT1-MMP act inh | AID977621 | AID977628
Cc1ccc(NC(=O)c2ccc([N+](=O)[O-])o2)c(C)c1 | -5 | -33* | 1 | -1 | 2 | 0 | nt | -16
CCOc1ccccc1C(=O)NCC(=O)OCCOc1cccc(Cl)c1 | -18 | -33* | -3 | 0 | -2 | 1 | -11 | -5.6
C[C@H](CO)N1C[C@H](C)[C@H](CN(C)Cc2ccc(C(=O)O)cc2)OCCCC[C@H](C)Oc2ccc(NC(=O)Nc3ccc(C(F)(F)F)cc3)cc2C1=O | nt | -2 | -2 | nt | nt | nt | nt | nt
CN1N=C2c3ccccc3CCC2C1c1ccc(F)cc1 (stereo not drawn) | 17 | -16* | -1 | -1 | nt | 1 | -9.4 | ?
Cc1ccc2c(c1C)OC(=O)CC2c1ccccc1 (stereo not drawn) | -7 | -27* | 0 | 0 | -6 | 1 | nt | ?
Nc1nc2ccccc2n1CCOc1ccc(F)cc1 | -6 | -21* | 2 | 1 | 1 | 1 | -6.1 | -14
C[C@H]1CN([C@@H](C)CO)C(=O)c2cccc(NC(=O)CCCCCC(=O)Nc3ccccc3N)c2O[C@@H]1CN(C)Cc1ccc(-c2ccccc2)cc1 | nt | -3 | nt | nt | nt | nt | nt | nt
C[C@H](CO)N1C[C@H](C)[C@H](CN(C)C(=O)CCCN(C)C)OCCCC[C@H](C)Oc2ccc(NC(=O)NC3CCCCC3)cc2C1=O | nt | 4 | -2 | nt | nt | nt | nt | nt
CO[C@H]1CN(C)C(=O)c2ccc(NC(C)=O)cc2OC[C@H](C)N(CC2CCCCC2)C[C@@H]1C | nt | -4 | nt | nt | nt | nt | nt | nt
Oc1ccccc1Oc1ncc(Br)c(Cl)n1 | -3 | -25* | 3 | 0 | -4 | 1 | nt | 3.7
C[C@H](CO)N1C[C@H](C)[C@@H](CN(C)C)OCCCC[C@H](C)Oc2ccc(NS(=O)(=O)c3ccccc3)cc2C1=O | nt | 1 | nt | nt | nt | nt | nt | nt
Cc1ccc(NS(=O)(=O)c2ccc3c(c2)CCC(=O)N3)cc1C | -2 | -23*! | 2 | 2 | 2 | 2 | -3.4 | ?

Screens: PubChem BioAssay, several laboratories
